# ChEMBL document CHEMBL5154945, “Discovery and Optimization of Pyrrolopyrimidine Derivatives as Selective Disruptors of the Perinucleolar Compartment, a Marker of Tumor Progression toward Metastasis” (J Med Chem, 2022)
# Columns and labels:
# [1] = Permeability of the compound at pH 7.4 incubated for 30 mins by UV plate reader based PAMPA assay; conditions: for permeability: pampa, pH 7.4, 0.5 h; for Papp at 0.5 h: PAMPA, pH 7.4
# [2] = Microsomal stability in CD1 mouse liver microsomes assessed as half life measured upto 60 mins in presence of NADPH by LC-MS analysis; conditions: for t1/2: mouse, microsomes, 1 h; for half-life at 1 h: CD1, mouse, liver microsomes
# PC-3M = experiment: Anticancer activity in human PC-3M cells expressing PTB/GFP fusion protein assessed as perinucleolar compartment disassembly and measured after 24 hrs by Hoechst 33342 staining based microscopic method; format: functional, cell-based
# How it was run: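 Imaged by high-content microscopy. Nuclei with PNC spots ≥3 and >0 scored positive. PNC prevalence % = PNC-positive nuclei/total nuclei ×100, normalized to DMSO (0% activity) and 0% PNC (−100%). IC50 from concentration-response.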
SMILES,permeability [1],t1/2 [2],IC50 (PC-3M; read-out: IC50),IC50 (PC-3M; read-out: pIC50 (converted)),Papp at 0.5 h [1],half-life at 1 h [2]
N=c1c2c(-c3ccccc3)c(-c3ccccc3)n(CCc3ccccc3)c2ncn1C1CCOCC1,> 1000 10^-6 cm/s,14.5 min,0.96 µM,10 µM,,
N=c1c2c(-c3ccccc3)c(-c3ccccc3)n(Cc3ccccc3)c2ncn1[C@@H]1CCCC[C@H]1O (relative stereo),> 1000 10^-6 cm/s,28.8 min,,0.501 µM,,
CCOC(CCCn1cnc2c(c(-c3ccccc3)c(-c3ccccc3)n2Cc2ccccc2)c1=N)OCC,> 1000 10^-6 cm/s,4.3 min,,23.4 µM,,
N=c1c2c(-c3ccccc3)c(-c3ccccc3)n(Cc3ccc(S(N)(=O)=O)cc3)c2ncn1CC1CCOCC1,< 1 10^-6 cm/s,8.3 min,,25.1 µM,,
COc1ccc(-c2c(-c3ccc(OC)cc3)n(Cc3ccccc3)c3ncn(C4CCOCC4)c(=N)c23)cc1,> 1000 10^-6 cm/s,58.7 min,> 20 µM,,,
N=c1c2c(-c3ccccc3)c(-c3ccccc3)n(Cc3ccccc3)c2ncn1CCCCCO,> 1000 10^-6 cm/s,9 min,,3.16 µM,,
N=c1c2c(-c3ccccc3)c(-c3ccccc3)n(Cc3ccccc3)c2ncn1CCO,> 1000 10^-6 cm/s,25.1 min,,0.832 µM,,
C[C@H]([C@@H](O)c1ccccc1)n1cnc2c(c(-c3ccccc3)c(-c3ccccc3)n2Cc2ccccc2)c1=N,606 10^-6 cm/s,6.4 min,> 20 µM,,,
COc1ccc(Cn2c(-c3ccccc3)c(-c3ccccc3)c3c(=N)n(CCCO)cnc32)cc1,> 1000 10^-6 cm/s,19.9 min,,2.14 µM,,
N#Cc1c(-c2ccccc2)c(-c2ccccc2)n(Cc2ccccc2)c1/N=C/N[C@H]1CC[C@H](O)CC1,327.5 10^-6 cm/s,11.2 min,> 20 µM,,,
N=c1c2c(-c3ccccc3)c(-c3ccccc3)n(Cc3ccccc3)c2ncn1[C@H]1CC[C@@H](O)CC1,> 1000 10^-6 cm/s,52.3 min,,0.832 µM,,
COc1ccc(Cn2c(-c3ccccc3)c(-c3ccccc3)c3c(=N)n(CC4CCCO4)cnc32)cc1 (stereo unspecified),> 1000 10^-6 cm/s,9.4 min,,8.51 µM,,
N=c1c2c(-c3ccccc3)c(-c3ccccc3)n(Cc3ccccc3)c2ncn1CC1COC1,,,> 20 µM,,7.2 ×10⁻⁶ cm/s,113 min
COc1ccc(Cn2c(-c3ccccc3)c(-c3ccccc3)c3c(=N)n(CC4CCOCC4)cnc32)cc1,1266.09 10^-6 cm/s,13 min,,9.33 µM,,
N=c1c2c(-c3ccccc3)c(-c3ccccc3)n(Cc3ccccc3)c2ncn1CC1CCOC1 (stereo unspecified),> 1000 10^-6 cm/s,5.3 min,,10.7 µM,,
N=c1c2c(-c3ccccc3)c(-c3ccccc3)n(Cc3ccccc3)c2ncn1CC1CCOCC1,> 1000 10^-6 cm/s,7.1 min,,10.7 µM,,
COc1ccc(-c2c(-c3ccc(OC)cc3)n(Cc3ccccc3)c3ncn([C@@H]4CCCC[C@H]4O)c(=N)c23)cc1 (mixture of isomers),> 1000 10^-6 cm/s,29.2 min,> 20 µM,,,
N=c1c2c(-c3ccccc3)c(-c3ccccc3)n(Cc3ccc(OC(F)(F)F)cc3)c2ncn1C1CCOCC1,> 1000 10^-6 cm/s,72 min,,0.955 µM,,
Cc1c(C)n(Cc2ccccc2)c2ncn([C@H]3CC[C@H](O)CC3)c(=N)c12,< 1 10^-6 cm/s,,> 20 µM,,,120 min
N=c1c2c(-c3ccccc3)c(-c3ccccc3)n(Cc3ccccc3)c2ncn1CC1CCCO1 (stereo unspecified),> 1000 10^-6 cm/s,6.5 min,,9.33 µM,,
COc1ccc(Cn2c(-c3ccccc3)c(-c3ccccc3)c3c(=N)n([C@H]4CC[C@H](O)CC4)cnc32)cc1,> 1000 10^-6 cm/s,,,0.158 µM,,120 min

SMILES,permeability [1],t1/2 [2],IC50 (PC-3M; read-out: IC50),IC50 (PC-3M; read-out: pIC50 (converted)),Papp at 0.5 h [1],half-life at 1 h [2]
N=c1c2c(-c3ccccc3)c(-c3ccccc3)n(CCc3ccccc3)c2ncn1CCCCO,,,4.47 µM,4.47 µM,> 1000 ×10⁻⁶ cm/s,6.6 min
COc1ccc(CCn2cnc3c(c(-c4ccccc4)c(-c4ccccc4)n3Cc3ccccc3)c2=N)cc1OC,1196.9 10^-6 cm/s,12.1 min,25.1 µM,25.1 µM,,
N=c1c2c(-c3ccccc3)cn(Cc3ccccc3)c2ncn1Cc1ccco1,1737 10^-6 cm/s,3 min,> 20 µM,,,
N=c1c2c(-c3ccccc3)c(-c3ccccc3)n(CC3CC3)c2ncn1CCCO,> 1000 10^-6 cm/s,25.4 min,6.31 µM,,,
COc1ccc(Cn2c(-c3ccccc3)c(-c3ccccc3)c3c(=N)n(CCO)cnc32)cc1,,,2.83 µM,2.82 µM,> 1000 ×10⁻⁶ cm/s,31.1 min
CN(C)CCCn1cnc2c(c(-c3ccccc3)c(-c3ccccc3)n2Cc2ccccc2)c1=N,,,12.6 µM,12.6 µM,320 ×10⁻⁶ cm/s,120 min
N=c1c2c(-c3ccccc3)c(-c3ccccc3)n(Cc3ccccc3)c2ncn1CCCN1CCN(c2ccccc2)CC1,> 1000 10^-6 cm/s,14 min,,23.4 µM,,
N=c1c2c3c(n(CCc4ccccc4)c2ncn1[C@H]1CC[C@H](O)CC1)CCCC3,204.6 10^-6 cm/s,86.5 min,> 20 µM,,,
N=c1c2c(-c3ccccc3)cn(Cc3ccccc3)c2ncn1CCO,1270.9 10^-6 cm/s,9.2 min,> 20 µM,,,
N=c1c2c(-c3ccccc3)c(-c3ccccc3)n(CC3CC3)c2ncn1CC1CCOCC1,> 1000 10^-6 cm/s,16.3 min,,33.9 µM,,
N=c1c2c(-c3ccccc3)c(-c3ccccc3)n(Cc3ccccc3)c2ncn1C[C@@H]1CCCC[C@H]1CO (relative stereo),> 1000 10^-6 cm/s,17.4 min,,0.933 µM,,
COc1ccc(-c2c(-c3ccc(OC)cc3)n(Cc3ccccc3)c3ncn(CCO)c(=N)c23)cc1,> 1000 10^-6 cm/s,73.2 min,> 20 µM,,,
COc1ccc(-c2c(-c3ccc(OC)cc3)n(Cc3ccccc3)c3ncn(CC4CCOC4)c(=N)c23)cc1 (stereo unspecified),> 1000 10^-6 cm/s,16.5 min,> 20 µM,,,
N=c1c2c(-c3ccccc3)c(-c3ccccc3)n(CCc3ccccc3)c2ncn1CCO,> 1000 10^-6 cm/s,32.6 min,,1.32 µM,,
N=c1c2c(-c3ccccc3)c(-c3ccccc3)n(CC3CC3)c2ncn1C1CCOCC1,> 1000 10^-6 cm/s,68 min,,0.832 µM,,
N#Cc1c(-c2ccccc2)c(-c2ccccc2)n(Cc2ccccc2)c1N,62 10^-6 cm/s,13.3 min,> 20 µM,,,
N=c1c2c(-c3ccccc3)c(-c3ccccc3)n(Cc3ccccc3)c2ncn1CCNc1ccncc1,445.1 10^-6 cm/s,29.9 min,,6.61 µM,,
Cc1c(C)n(Cc2ccccc2)c2ncn(C3CCOCC3)c(=N)c12,1683.3 10^-6 cm/s,26.9 min,> 20 µM,,,
N=c1c2c(-c3ccccc3)c(-c3ccccc3)n(Cc3ccccc3)c2ncn1C[C@@H]1CCCC[C@H]1O (relative stereo),> 1000 10^-6 cm/s,2.4 min,,2 µM,,
N=c1c2c3c(n(CCc4ccccc4)c2ncn1CCCO)CCCC3,,,> 20 µM,,883 ×10⁻⁶ cm/s,4.5 min
N=c1c2c(-c3ccccc3)c(-c3ccccc3)n(Cc3ccc(OC(F)(F)F)cc3)c2ncn1[C@H]1CC[C@@H](O)CC1,1246.89 10^-6 cm/s,,,3.39 µM,,120 min
